Measured values: ChEMBL document CHEMBL3871266, “Synthesis and cytotoxic activity of novel A-ring cleaved ursolic acid derivatives in human non-small cell lung cancer cells” (Eur J Med Chem, 2016)

Columns and labels:
[1] = Cytotoxicity against human NCI-H460 cells expressing CTR5 gene assessed as reduction in cell viability measured after 72 hrs by CellTiter-Blue cell viability assay; format: functional, cell-based
Outline: (§1)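 Monolayer cultures in RPMI-1640 with 10% FBS at 37°C, seeded at 850 (H460 CTR5), 660 (H460 LKB1+/+) or 1780 (H322) cells/well so that the end point reaches 70–80% confluence. Treated 72h; vehicle 0.15% DMSO. CellTiter-Blue added until colour change (50–60, 80–90 or 100–120 min respectively), fluorescence read at 590 nm. IC50 by nonlinear regression; three independent experiments.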

[2] = Cytotoxicity against human NCI-H322 cells assessed as reduction in cell viability measured after 72 hrs by CellTiter-Blue cell viability assay; format: functional, cell-based; outline: as §1
[3] = Cytotoxicity against human LKB1-positive NCI-H460 cells assessed as reduction in cell viability measured after 72 hrs by CellTiter-Blue cell viability assay; format: functional, cell-based; outline: as §1
[4] = Cytotoxicity against human NCI-H460 spheroids expressing CTR5 gene assessed as reduction in cell viability measured after 96 hrs by CellTiter-Glo luminescence viability assay; format: functional, cell-based; settings: NCI-H460, 96 h
Outline: (§2)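 Spheroids grown in round-bottom ultralow-attachment wells, 495 (H460 CTR5) or 650 (H322) cells/well. Drug exposure 96h with DMSO vehicle. CellTiter-Glo added, shaken 20 min, left 10 min, then luminescence read. IC50 by nonlinear regression; three independent experiments.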

[5] = Cytotoxicity against human NCI-H322 spheroids assessed as reduction in cell viability measured after 96 hrs by CellTiter-Glo luminescence viability assay; format: functional; settings: NCI-H322, 96 h; outline: as §2
NCI-H460 = assay: Induction of autophagy in human NCI-H460 cells expressing CTR5 gene assessed as acidic vesicular organelle formation measured after 72 hrs by acridine orange dye based flow cytometry (reference value: 91.2%); format: functional
Outline: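 H460 CTR5 cells plated in 6-well plates (0.095 × 10⁵ cells/well, RPMI-1640 with 10% FBS) and treated 24 h later with vehicle (0.15% DMSO), drug at 3 or 4 μM, or medium alone for 72 h. Bafilomycin A1 was added to the untreated well 30 min before staining as negative control. Cells were stained with acridine orange for 15 min at 37°C in the dark. Flow cytometry read the red/green (FL3/FL1) ratio; three independent experiments.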

[6] = Homo sapiens, NCI-H460, 72 h, read-out: IC50
[7] = Homo sapiens, NCI-H322, 72 h, read-out: IC50

Compound | IC50 [1, 6] | IC50 [2, 7] | IC50 [3, 6] | IC50 [4] | IC50 [5] | Activity (NCI-H460) | IC50 ([1]; nci-h460) | IC50 ([2]; nci-h322) | IC50 ([3]; nci-h460)
C[C@H]1[C@H](C)CC[C@@]23CC[C@]4(C)C(OC2=O)([C@H](F)C[C@@H]2[C@@]5(C)CC[C@H](O)C(C)(C)[C@@H]5CC[C@]24C)[C@H]13 | 19.3 µM | 14.3 µM | 18.7 µM | 19.5 µM |  |  |  |  | 
C[C@H]1[C@H](C)CC[C@]2(C(=O)O)CC[C@]3(C)C(=CC[C@@H]4[C@@]5(C)CC[C@H](O)C(C)(C)[C@@H]5CC[C@]43C)[C@H]12 [URSOLIC ACID] | 14.8 µM | 15.3 µM | 21.1 µM | 30.8 µM | 18.2 µM |  |  |  | 
C=C(C)[C@@H]1CC[C@]2(C)[C@H](C[C@@H](F)C34OC(=O)[C@@]5(CC[C@@H](C)[C@H](C)[C@@H]35)CC[C@]42C)[C@@]1(C)CCC(=O)Nc1ccccc1 | > 50 µM | > 50 µM | > 50 µM |  |  |  |  |  | 
C[C@H]1[C@H](C)CC[C@@]23CC[C@]4(C)C(OC2=O)([C@H](F)C[C@@H]2[C@@]5(C)CCC(=O)NC(C)(C)[C@@H]5CC[C@]24C)[C@H]13 | > 25 µM | > 25 µM | 13.5 µM |  |  |  |  |  | 
C=C(C)[C@@H]1CC[C@]2(C)[C@H](C[C@@H](F)C34OC(=O)[C@@]5(CC[C@@H](C)[C@H](C)[C@@H]35)CC[C@]42C)[C@@]1(C)CCC(=O)NCC | 5.3 µM | 7.3 µM | 7.8 µM | 5.7 µM | 11.6 µM |  |  |  | 
C=C(C)[C@@H]1CC[C@]2(C)[C@H](C[C@@H](F)C34OC(=O)[C@@]5(CC[C@@H](C)[C@H](C)[C@@H]35)CC[C@]42C)[C@@]1(C)CCC(=O)NCCc1ccccc1OC | > 50 µM | > 50 µM | > 50 µM |  |  |  |  |  | 
C=C(C)[C@@H]1CC[C@]2(C)[C@H](C[C@@H](F)C34OC(=O)[C@@]5(CC[C@@H](C)[C@H](C)[C@@H]35)CC[C@]42C)[C@@]1(C)CCC(=O)NCCc1ccccc1 | > 50 µM | > 50 µM | > 50 µM |  |  |  |  |  | 
CO/C1=C\C(C)=C\[C@@H](C)[C@@H](O)[C@@H](C)C/C(C)=C/C=C/[C@H](OC)[C@@H]([C@@H](C)[C@@H](O)[C@H](C)[C@@]2(O)C[C@@H](O)[C@H](C)[C@@H](C(C)C)O2)OC1=O [BAFILOMYCIN A1] |  |  |  |  |  | 100% |  |  | 
C=C(C)[C@@H]1CC[C@]2(C)[C@H](C[C@@H](F)C34OC(=O)[C@@]5(CC[C@@H](C)[C@H](C)[C@@H]35)CC[C@]42C)[C@@]1(C)CCC#N | > 17 µM | > 17 µM | > 17 µM |  |  |  |  |  | 
C=C(C)[C@@H]1CC[C@]2(C)[C@H](C[C@@H](F)C34OC(=O)[C@@]5(CC[C@@H](C)[C@H](C)[C@@H]35)CC[C@]42C)[C@@]1(C)CCC(N)=O | 23 µM | 24.1 µM | 21.8 µM |  |  |  |  |  | 
C[C@H]1[C@H](C)CC[C@@]23CC[C@]4(C)C(OC2=O)([C@H](F)C[C@@H]2[C@@]5(C)CCC(=O)C(C)(C)[C@@H]5CC[C@]24C)[C@H]13 | > 50 µM | > 50 µM | > 50 µM |  |  |  |  |  | 
C=C(C)[C@@H]1CC[C@]2(C)[C@H](C[C@@H](F)C34OC(=O)[C@@]5(CC[C@@H](C)[C@H](C)[C@@H]35)CC[C@]42C)[C@@]1(C)CCC(=O)O | > 50 µM | > 50 µM | > 50 µM |  |  |  |  |  | 
C=C(C)[C@@H]1CC[C@]2(C)[C@H](C[C@@H](F)C34OC(=O)[C@@]5(CC[C@@H](C)[C@H](C)[C@@H]35)CC[C@]42C)[C@@]1(C)CCC(=O)NCc1ccc(F)cc1 | > 50 µM | > 50 µM | > 50 µM |  |  |  |  |  | 
C=C(C)[C@@H]1CC[C@]2(C)[C@H](C[C@@H](F)C34OC(=O)[C@@]5(CC[C@@H](C)[C@H](C)[C@@H]35)CC[C@]42C)[C@@]1(C)CCC(=O)NCc1ccc(C)cc1 | > 50 µM | > 50 µM | > 50 µM |  |  |  |  |  | 
C[C@H]1[C@H](C)CC[C@@]23CC[C@]4(C)C(OC2=O)([C@H](F)C[C@@H]2[C@@]5(C)CCC(=O)OC(C)(C)[C@@H]5CC[C@]24C)[C@H]13 |  |  |  |  |  |  | Nd(Insoluble) | Nd(Insoluble) | Nd(Insoluble)
C=C(C)[C@@H]1CC[C@]2(C)[C@H](C[C@@H](F)C34OC(=O)[C@@]5(CC[C@@H](C)[C@H](C)[C@@H]35)CC[C@]42C)[C@@]1(C)CCC(=O)NCCc1cccc(Cl)c1 | > 50 µM | > 50 µM | > 50 µM |  |  |  |  |  | 
C=C(C)[C@@H]1CC[C@]2(C)[C@H](C[C@@H](F)C34OC(=O)[C@@]5(CC[C@@H](C)[C@H](C)[C@@H]35)CC[C@]42C)[C@@]1(C)CCC(=O)NC | 4.5 µM | 6.8 µM | 6.7 µM | 3 µM | 12.1 µM |  |  |  | 
